The text below walks through data of ChEMBL document CHEMBL1126279, “Antiallergic and cytoprotective activity of new N-phenylbenzamido acid derivatives” (1992).

Calls of active or inactive are those of the source. The rule behind the calls is not given here.

In experiment [1] the test system is Rattus norvegicus. Put plainly: Antiallergic activity against rat passive cutaneous anaphylaxis (PCA) reaction induced by 25 mg/kg of ovalbumin given iv (bolus). Format: functional. The following applies: read-out: ID50 (the source's name).
Experiment [2] concerns Rattus norvegicus. Put plainly: Cytoprotective activity against ethanol-induced gastric lesions in male conscious rats; Inactive. Type of experiment: functional, organism-based. The following applies: Stomach. The procedure, abridged:
(§1)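 Male rats (140–160 g) were fasted 24 h with water allowed. Lesions were induced by 1.5 mL oral absolute ethanol. Drugs were given iv (5 mL/kg) as sodium salt in saline, 15 min before. Stomachs were scored blind at 1 h for necrotic lesion length categories and counts (lesion index). Each agent was given at ≥3 doses, groups of five. % effect vs control was computed, and ID50 came from log-dose regression.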

Experiment [3] has as its system Rattus norvegicus. The experiment in a line: Cytoprotective activity against ethanol-induced gastric lesions in male conscious rats. To be noted: Stomach, read-out: ID50 (the source's name). Type of experiment: functional. The procedure, abridged:
as §1

The species entered for experiment [4] is Rattus norvegicus. The experiment in a line: Inhibition of rat passive cutaneous anaphylaxis reaction; Inactive. Type of experiment: functional, organism-based. The procedure, abridged:
(§2)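 IgE antiserum was raised in male Sprague-Dawley rats by im ovalbumin (25 mg) in Bordetella pertussis suspension, and sera were pooled 14 days later. Naive young rats received 0.05 mL antiserum intradermally at two back sites. After 24 h they were challenged iv with saline containing egg albumin plus Evans blue and killed 30 min later to measure wheal axes. Compounds were given as sodium salt in saline, im, 15 min pre-challenge, at ≥3 doses (n ≥ 15). ID50 was derived by log-dose regression with p = 0.05 fiducial limits.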

The test system of experiment [5] is Rattus norvegicus. The experiment in a line: Antiallergic activity against rat passive cutaneous anaphylaxis (PCA) reaction induced by 25 mg/kg of ovalbumin given iv(bolus). Format: functional. To be noted: read-out: ID50 (the source's name).
For experiment [6], the system named is Rattus norvegicus. Put plainly: Compound was evaluated for cytoprotective activity against sodium chloride-induced gastric lesions in male conscious rats. Format: functional. To be noted: Stomach, read-out: ID50 (the source's name). The procedure, abridged: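 Male rats (140–160 g) were fasted 24 h. Lesions were induced by oral 1.5 mL/animal 25% (w/v) NaCl. Drugs were given iv (5 mL/kg) 15 min before. Stomachs were scored blind at 1 h by lesion index, and % effect vs control was calculated. Some agents were given at five dose levels in groups of five; others in duplicate at 30 and 100 mg/kg. ID50 came from log-dose regression.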

Experiment [7] has as its system Rattus norvegicus. The experiment in a line: Compound was evaluated for cytoprotective activity against glucose-induced gastric lesions in male conscious rats. Format: functional. To be noted: Stomach, read-out: ID50 (the source's name). The procedure, abridged: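 Male rats (180–200 g) were fasted 24 h, then fed solely an aqueous glucose liquid meal. Drugs were given sc twice daily for 9 days. Lesions were scored by number of necrotic lesions and extent of impaired rumen area, and % effect vs control was calculated. Agents were given at four dose levels in groups of five in duplicate, or in duplicate at 100 mg/kg.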

Experiment [8] relates to Rattus norvegicus. The experiment in a line: Compound was evaluated for cytoprotective activity against acetic acid-induced gastric lesions in male conscious rats. Type of experiment: functional. The following applies: Stomach, read-out: ID50 (the source's name). The procedure, abridged: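 Under ether anesthesia, 50 µL of 30% acetic acid was injected into the gastric submucosa of fasted male rats (140–160 g). Drugs were given im at −0.5, 4 and 21 h. […] Agents were given at five dose levels in groups of five, or in duplicate at 100 mg/kg.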

Experiment [9] is filed under the species Rattus norvegicus. Put plainly: Compound was evaluated for antiallergic activity against rat passive cutaneous anaphylaxis (PCA). Type of experiment: functional. To be noted: read-out: ID50 (the source's name). The procedure, abridged:
as §2

On to `CCCc1c2oc(C(=O)O)cc(=O)c2cc2c(=O)cc(C(=O)O)n(CC)c12` [NEDOCROMIL], for which the ED50 in experiment [1] was 1.3 mg/kg. Further, the ID50 result in experiment [2] was “inactive”.
For the molecule `O=C(Nc1ccccc1)c1cccc(-c2nn[nH]n2)c1`, the ED50 in [1] stood at 4.5 mg/kg; in [3], 38.1 mg/kg.
With `O=C(O)c1cc(NC(=O)c2cc(O)cc(O)c2)cc(C(=O)O)c1`, the ED50 in [3] was found to be 90.2 mg/kg. Moreover, the ID50 entry in experiment [4] was “inactive”.
Take `N#Cc1ccc(C(=O)Nc2ccc(C(=O)O)cc2)cc1`: the ID50 result in experiment [2] and in [4] was “inactive” throughout.
Take `N#Cc1ccc(NC(=O)c2ccc(C(=O)O)cc2)cc1`: the ID50 result in [2] and in experiment [4] was “inactive” each time.
As for `O=C(O)c1cc(NC(=O)c2ccc([N+](=O)[O-])cc2)cc(C(=O)O)c1`, the ED50 came out at 9.8 mg/kg in [1] and 61.1 mg/kg in experiment [3].
For the molecule `O=C(O)c1cc(NC(=O)c2cccc(Cl)c2)cc(C(=O)O)c1`, the ID50 result in [2] and in experiment [4] was “inactive” each time.
As for `N#Cc1ccc(NC(=O)c2ccc(-c3nn[nH]n3)cc2)cc1`, the figures for the ED50 in experiment [1] and in [3] were 1.2 mg/kg and 19.7 mg/kg, respectively.
Turning to `NC(=O)c1ccc(NC(=O)c2ccc(-c3nn[nH]n3)cc2)cc1`, the ED50 in [1] was determined as 2 mg/kg; in [3], 33 mg/kg.
In the same order, the values of `O=C(Nc1cccc(-c2nn[nH]n2)c1)c1cccc(-c2nn[nH]n2)c1` are 1.6 mg/kg and 15.8 mg/kg.
In the case of `N#Cc1ccc(C(=O)Nc2cccc(-c3nn[nH]n3)c2)cc1`, the ED50 in [3] came to 21.4 mg/kg. Moreover, the ID50 result in experiment [4] was “inactive”.
Turning to `COc1cc(C(=O)Nc2cc(C(=O)O)cc(C(=O)O)c2)cc(OC)c1OC`, the ID50 result in [2] and in experiment [4] was “inactive” each time.
In the case of `O=C(O)c1cc(NC(=O)c2ccc(C(F)(F)F)cc2)cc(C(=O)O)c1`, the ID50 entry in experiment [2] and in experiment [4] was “inactive” in each case.
With `N#Cc1ccc(C(=O)Nc2ccc(C(=O)O)c(C(=O)O)c2)cc1`, the ED50 in experiment [1] worked out at 10.1 mg/kg. Besides, the ID50 entry in experiment [2] is “inactive”.
Consider `O=C(O)c1cc(NC(=O)c2ccccc2)cc(C(=O)O)c1`, for which the ID50 result in experiment [2] and in experiment [4] was “inactive” in each case.
Turning to `O=C(Nc1ccccc1-c1nn[nH]n1)c1cccc(-c2nn[nH]n2)c1`, the ED50 is 1.4 mg/kg in [5] and 9.7 mg/kg in experiment [3].
With `N#Cc1ccc(C(=O)Nc2ccc(C(=O)O)cc2C(=O)O)cc1`, the ED50 was found to be 19.5 mg/kg in experiment [1] and 66.3 mg/kg in experiment [3].
The matching figures for `O=C(O)c1ccc(C(=O)Nc2cc(C(=O)O)cc(C(=O)O)c2)cc1`: 2.1 mg/kg and 32.2 mg/kg.
`COc1ccc(C(=O)Nc2cc(C(=O)O)cc(C(=O)O)c2)cc1`: the ID50 result in experiment [2] and in [4] was “inactive” throughout.
For the molecule `N#Cc1ccc(C(=O)Nc2cccc(C(=O)O)c2)cc1`, the ID50 entry in [2] and in [4] was “inactive” throughout.
On to `O=C([O-])c1cc(=O)c2c(OCC(O)COc3cccc4oc(C(=O)[O-])cc(=O)c34)cccc2o1.[Na+].[Na+]` [CROMOLYN SODIUM], for which the values for the ED50 in experiment [1] and in experiment [3] were 1.5 mg/kg and 50.8 mg/kg, respectively.
The matching figures for `N#Cc1ccc(C(=O)Nc2cccc(C(=O)O)c2C(=O)O)cc1`: 15.8 mg/kg and 135 mg/kg.
On to `COc1ccc(C(=O)Nc2cc(C(=O)O)cc(C(=O)O)c2)cc1OC`, for which, in [3], the ED50 was 116 mg/kg. The ID50 result in experiment [4] is “inactive”.
As for `O=C(O)c1cc(NC(=O)c2ccc(-c3nn[nH]n3)cc2)cc(C(=O)O)c1`, the ED50 in experiment [1] came to 1.2 mg/kg; in [3], 8.2 mg/kg.
In the case of `O=C(O)c1ccc(NC(=O)c2ccc([N+](=O)[O-])cc2)cc1`, the ID50 result in experiment [2] and in [4] was “inactive” in each case.
As for `CCCCc1ccc(C(=O)Nc2cc(C(=O)O)cc(C(=O)O)c2)cc1`, the ED50 is 12.3 mg/kg in experiment [1] and 91.9 mg/kg in experiment [3].
In the same order, the values of `CN(C(=O)c1ccc(-c2nn[nH]n2)cc1)c1ccc(-c2nn[nH]n2)cc1` are 3.8 mg/kg and 60 mg/kg.
In the case of `O=C(O)c1cc(NC(=O)c2ccc(Cl)cc2)cc(C(=O)O)c1`, the ED50 in experiment [3] is 97.3 mg/kg. For the same molecule, in experiment [4], the ID50 entry is “inactive”.
Regarding `N#Cc1cccc(C(=O)Nc2cc(C(=O)O)cc(C(=O)O)c2)c1`, the ED50 was determined as 5 mg/kg in experiment [1] and 140 mg/kg in [3].
Turning to `O=C(O)c1cc(NC(=O)c2ccc(O)c(O)c2)cc(C(=O)O)c1`, the ID50 entry in experiment [2] and in experiment [4] was “inactive” in each case.
`O=C(O)c1ccc(NC(=O)c2ccc(-c3nn[nH]n3)cc2)cc1`: the ED50 in experiment [1] came out at 2.3 mg/kg; in experiment [3], 3.5 mg/kg.
For `O=C(Nc1ccc(C(=O)O)c(C(=O)O)c1)c1ccc([N+](=O)[O-])cc1`, in experiment [1], the ED50 came to 13.2 mg/kg. Besides, the ID50 entry in experiment [2] was “inactive”.
Regarding `O=C(O)c1cc(NC(=O)c2ccc(O)cc2)cc(C(=O)O)c1`, the ID50 result in [2] and in [4] was “inactive” throughout.
Turning to `N#Cc1ccc(C(=O)Nc2cc(CO)cc(C(=O)O)c2)cc1`, the ID50 result in experiment [2] and in [4] was “inactive” throughout.
Turning to `O=C(O)c1ccc(C(=O)O)c(NC(=O)c2ccc(-c3nn[nH]n3)cc2)c1`, the ED50 was 1.2 mg/kg in experiment [1] and 31.1 mg/kg in experiment [3].
`COc1cc(OC)cc(C(=O)Nc2cc(C(=O)O)cc(C(=O)O)c2)c1`: in experiment [3], the ED50 is 108 mg/kg. For the same molecule, the ID50 result in [4] is “inactive”.
As for `Cc1ccc(C(=O)Nc2cc(C(=O)O)cc(C(=O)O)c2)cc1`, the ID50 entry in experiment [2] and in experiment [4] was “inactive” throughout.
Consider `COc1ccc(/C=C/C(=O)Nc2ccccc2C(=O)O)cc1OC` [TRANILAST], for which the ED50 in experiment [1] is 3.6 mg/kg. For the same molecule, in [2], the ID50 result was “inactive”.
Consider `O=C(Nc1ccccc1)c1ccc(-c2nn[nH]n2)cc1`, for which the ED50 was found to be 8.4 mg/kg in experiment [1] and 40 mg/kg in experiment [3].
The matching figures for `N#Cc1ccc(C(=O)Nc2ccc(-c3nn[nH]n3)cc2)cc1`: 2.4 mg/kg and 54.4 mg/kg.
In the same order, the values of `O=C(Nc1ccccc1-c1nn[nH]n1)c1ccc(-c2nn[nH]n2)cc1` are 1.5 mg/kg and 6.1 mg/kg.
The matching figures for `O=C(Nc1ccc(-c2nn[nH]n2)cc1)c1cccc(-c2nn[nH]n2)c1`: 0.05 mg/kg and 0.6 mg/kg.
Turning to `O=C(Nc1ccc(-c2nnn[nH]2)cc1)c1ccc(-c2nnn[nH]2)cc1` [ANDOLAST], the ED50 in [6] is 18.2 mg/kg; in experiment [7] it was 23.9 mg/kg; in [5], 0.09 mg/kg; in experiment [3] it was 2.5 mg/kg; in experiment [8], 9.4 mg/kg.
On to `N#Cc1ccc(C(=O)Nc2cc(C(=O)O)ccc2C(=O)O)cc1`, for which the ED50 amounted to 1.5 mg/kg in experiment [1] and 26.8 mg/kg in [3].
Turning to `N#Cc1ccc(C(=O)Nc2cc(C(N)=O)cc(C(=O)O)c2)cc1`, the ED50 in experiment [1] came to 5.7 mg/kg; in experiment [3], 87.2 mg/kg.
In the case of `O=C(O)c1cc(NC(=O)c2ccc(Cl)cc2Cl)cc(C(=O)O)c1`, the ED50 in experiment [3] amounted to 103 mg/kg. Besides, the ID50 result in [4] is “inactive”.
On to `CCCc1ccc(C(=O)Nc2cc(C(=O)O)cc(C(=O)O)c2)cc1`, for which the ED50 in experiment [3] was determined as 94.2 mg/kg; in experiment [9], 6.7 mg/kg.
On to `O=C(Nc1cccc(-c2nn[nH]n2)c1)c1ccc(-c2nn[nH]n2)cc1`, for which the results for the ED50 in [1] and in experiment [3] were 0.03 mg/kg and 1.1 mg/kg, respectively.
Consider `CCCOc1ccc(C(=O)Nc2cc(C(=O)O)cc(C(=O)O)c2)cc1`, for which, in experiment [3], the ED50 was found to be 78 mg/kg. Also, the ID50 entry in experiment [4] was “inactive”.
Turning to `O=C(O)c1ccc(NC(=O)c2ccc(C(=O)O)cc2)cc1`, the ED50 in experiment [1] worked out at 25.4 mg/kg; in experiment [3], 54.3 mg/kg.
For the molecule `N#Cc1ccc(C(=O)Nc2cc(C(=O)O)cc(C(=O)O)c2)cc1`, the results for the ED50 in experiment [1] and in experiment [3] were 1.7 mg/kg and 32.1 mg/kg, respectively.
